Measurements from ChEMBL document CHEMBL1140381, “Design and studies of novel 5-substituted alkynylpyrimidine nucleosides as potent inhibitors of mycobacteria” (2005).
Converted amounts (≈) assume the structure as drawn.

Key:
Assay type in all cases: functional
[1] = tested on: Mycobacterium tuberculosis variant bovis; test: Minimum inhibitory concentration against Mycobacterium bovis
Outline: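 Alamar blue microplate assay in 7H9GC. BCG or M. avium ATCC 25291 at 2.5 × 10⁵ CFU/mL final, exposed to compound at 100, 50, 10 and 1 µg/mL in triplicate. Reagent added after 6+ days once growth controls turned pink, read after 24 h visually and by fluorescence. MIC₉₀ taken as the lowest concentration giving ~90% growth inhibition.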

[2] = tested on: Mycobacterium tuberculosis variant bovis; test: Inhibition of growth of Mycobacterium bovis was determined using microplate alamar blue assay at 50 ug/mL concentration with compound dissolved in DMSO
Outline: (§1)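 MABA in 7H9GC medium; M. bovis BCG or M. avium ATCC 25291 frozen inocula at 2.5 × 10⁵ CFU/mL final, 100× DMSO stocks diluted into medium. Incubated 6 days, then alamar blue plus 20% Tween-80 added once bacteria-only wells turned pink, read 24 h later by fluorescence. % inhibition = […]. Triplicate wells, three experiments, mean reported.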

[3] = tested on: Mycobacterium tuberculosis variant bovis; test: Inhibition of growth of Mycobacterium bovis was determined using microplate alamar blue assay at 10 ug/mL concentration with compound dissolved in DMSO; outline: as §1
[4] = tested on: Mycobacterium tuberculosis variant bovis; test: Inhibition of growth of Mycobacterium bovis was determined using microplate alamar blue assay at 100 ug/mL concentration with compound dissolved in DMSO; outline: as §1
[5] = tested on: Mycobacterium tuberculosis variant bovis; test: Inhibition of growth of Mycobacterium bovis was determined using microplate alamar blue assay at 1 ug/mL concentration with compound dissolved in DMSO; outline: as §1
[6] = tested on: Mycobacterium tuberculosis variant bovis; test: Inhibition of growth of Mycobacterium bovis was determined using microplate alamar blue assay at 0.5-1 ug/mL concentration with compound dissolved in DMSO

| Structure (SMILES) | MIC90 [1] [µg/mL] | inhibition at 50 µg/mL [2] [%] | inhibition at 10 µg/mL [3] [%] | inhibition at 100 µg/mL [4] [%] | inhibition at 1 µg/mL [5] [%] | Inhibition [6] [%] |
| --- | --- | --- | --- | --- | --- | --- |
| CCCCCCCCC#Cc1cn([C@H]2C[C@H](O)[C@@H](CO)O2)c(=O)nc1N | 50 (≈ 138 µM) | 90 | 10 | 90 | – | – |
| CCCCCCCCC#Cc1cn([C@H]2C[C@H](O)[C@@H](CO)O2)c(=O)[nH]c1=O | 100 (≈ 274 µM) | 50 | 0 | 90 | – | – |
| CCCCCCCCCCC#Cc1cn([C@H]2C[C@H](O)[C@@H](CO)O2)c(=O)nc1N | 10 (≈ 25.5 µM) | 90 | 90 | 90 | 25 | – |
| CCCCCC#Cc1cn([C@H]2C[C@H](O)[C@@H](CO)O2)c(=O)[nH]c1=O | – | 60 | – | 60 | – | – |
| CCCCCCCCCCCCC#Cc1cn([C@H]2C[C@H](O)[C@@H](CO)O2)c(=O)[nH]c1=O | 10 (≈ 23.8 µM) | 90 | 90 | 90 | 33 | – |
| CO[C@H]1/C=C/O[C@@]2(C)Oc3c(C)c(O)c4c(O)c(c(/C=N/N5CCN(C)CC5)c(O)c4c3C2=O)NC(=O)/C(C)=C\C=C\[C@H](C)[C@H](O)[C@@H](C)[C@@H](O)[C@@H](C)[C@H](OC(C)=O)[C@@H]1C [RIFAMPIN] | 1 (≈ 1.22 µM) | – | – | – | – | 100 |
| CCCCCCCCCCC#Cc1cn([C@H]2C[C@H](O)[C@@H](CO)O2)c(=O)[nH]c1=O | 50 (≈ 127 µM) | 90 | 70 | 90 | 25 | – |
